The values that follow come from ChEMBL document CHEMBL1155453, “Spirotetrahydro beta-carbolines (spiroindolones): a new class of potent and orally efficacious compounds for the treatment of malaria” (J Med Chem, 2010).

In brackets after ≈: the same amount, converted by molar mass.

Data set [1] is described as follows: Clearance in mouse at 5 mg/kg, iv. The class given is ADME, organism-based. Further details: dose 5 mg/kg, route intravenous; call rule not given here. The note with it: in vivo.
Data set [2] deals with Plasmodium falciparum. Kind of data set: Antimalarial activity against drug-sensitive Plasmodium falciparum NF54 infected in human erythrocytes after 48 hrs by [3H]hypoxanthine assay. The class given is functional, organism-based.
For a further data set, the target named is Cytochrome P450 2C9 (Homo sapiens, UniProt P11712). As to the kind of experiment: Inhibition of CYP2C9 in human liver microsome by LC-MS/MS analysis. The data set is classed as ADME, microsomes. A general note: Liver microsomes are vesicles of endoplasmic reticulum, rich in cytochrome P450 enzymes.
Chain of Cytochrome P450 2C9 (P11712 whole entry): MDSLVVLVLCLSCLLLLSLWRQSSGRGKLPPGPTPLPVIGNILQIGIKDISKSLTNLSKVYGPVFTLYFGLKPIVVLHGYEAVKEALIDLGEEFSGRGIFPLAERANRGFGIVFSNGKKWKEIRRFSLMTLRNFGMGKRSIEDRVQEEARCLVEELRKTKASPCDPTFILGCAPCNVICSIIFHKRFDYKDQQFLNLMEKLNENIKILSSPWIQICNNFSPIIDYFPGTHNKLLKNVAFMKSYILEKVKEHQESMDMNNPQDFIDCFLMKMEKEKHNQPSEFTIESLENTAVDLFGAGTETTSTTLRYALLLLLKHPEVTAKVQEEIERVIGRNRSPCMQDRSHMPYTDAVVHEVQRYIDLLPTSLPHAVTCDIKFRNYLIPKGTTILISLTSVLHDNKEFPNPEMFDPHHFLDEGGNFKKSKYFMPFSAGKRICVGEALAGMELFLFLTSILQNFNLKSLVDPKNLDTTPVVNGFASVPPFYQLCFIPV
In another data set the target is Cytochrome P450 3A4 (Homo sapiens, UniProt P08684). As to the kind of experiment: Inhibition of CYP3A4 in human liver microsome by LC-MS/MS analysis. The class given is ADME, microsomes.
Chain of Cytochrome P450 3A4 (P08684 whole entry): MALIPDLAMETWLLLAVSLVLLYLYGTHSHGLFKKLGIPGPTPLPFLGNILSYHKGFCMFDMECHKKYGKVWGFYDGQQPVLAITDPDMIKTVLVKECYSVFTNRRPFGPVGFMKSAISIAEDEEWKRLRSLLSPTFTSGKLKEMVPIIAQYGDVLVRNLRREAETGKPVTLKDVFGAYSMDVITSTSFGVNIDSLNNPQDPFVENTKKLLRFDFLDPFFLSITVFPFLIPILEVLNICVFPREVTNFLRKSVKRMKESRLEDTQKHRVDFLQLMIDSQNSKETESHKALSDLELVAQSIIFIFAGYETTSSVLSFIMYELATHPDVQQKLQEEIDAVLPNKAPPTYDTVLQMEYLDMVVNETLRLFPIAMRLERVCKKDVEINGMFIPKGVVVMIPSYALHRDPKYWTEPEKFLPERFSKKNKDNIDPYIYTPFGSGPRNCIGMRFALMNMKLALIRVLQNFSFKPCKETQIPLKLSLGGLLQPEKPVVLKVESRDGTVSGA
A further data set has as its target Cytochrome P450 2D6 (Homo sapiens, UniProt P10635). As to the kind of experiment: Inhibition of CYP2D6 in human liver microsome by LC-MS/MS analysis. The class given is ADME, microsomes.
A short description of data set [3]: Cmax in mouse at 25 mg/kg, po. The class given is ADME, organism-based. Further details: dose 25 mg/kg, route oral. The note with it: in vivo. Summed up: (§1)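 Mouse pharmacokinetics. Plasma drug concentration was followed over time. Derived values: Cmax, Tmax, AUC extrapolated to infinity, terminal half-life, and oral bioavailability (F) from the oral and iv exposures.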

Data set [4] in a line: Tmax in mouse at 25 mg/kg, po. The class given is ADME, organism-based. Further details: dose 25 mg/kg, route oral. The conditions noted are these: in vivo. Summed up:
as §1

A short description of data set [5]: AUC (infinity) in mouse at 25 mg/kg, po. Further details: time infinity, dose 25 mg/kg, route oral. The data set is classed as ADME, organism-based. The conditions noted are these: plasma. The essentials: as §1
Data set [6] in a line: Half life in mouse at 25 mg/kg, po. The class given is ADME, organism-based. Further details: dose 25 mg/kg, route oral. The conditions noted are these: in vivo. The essentials: as §1
The subject of another data set is Mus musculus. As to the kind of experiment: Oral bioavailability in mouse at 25 mg/kg. The class given is ADME, organism-based. The conditions noted are these: in vivo. The essentials: as §1
For data set [7], the system named is Plasmodium berghei. Kind of data set: Antimalarial activity against Plasmodium berghei ANKA infected in NMRI mice (Mus musculus) assessed as host survival time at 30 mg/kg, perorally administered as single dose (reference value: 6 to 7 days). The class given is functional. The conditions noted are these: route oral.
Data set [8] relates to Plasmodium berghei. As to the kind of experiment: Antimalarial activity against Plasmodium berghei ANKA infected in NMRI mice (Mus musculus) assessed as host survival time at 100 mg/kg, perorally administered as single dose (reference value: 6 to 7 days). The class given is functional. The conditions noted are these: route oral.
The subject of data set [9] is Plasmodium berghei. Kind of data set: Antimalarial activity against Plasmodium berghei ANKA infected in NMRI mice (Mus musculus) assessed as host survival time at 10 mg/kg, perorally administered once daily for 3 days (reference value: 6 to 7 days). The conditions noted are these: route oral. The data set is classed as functional.
Data set [10] concerns Plasmodium berghei. Kind of data set: Antimalarial activity against Plasmodium berghei ANKA infected in NMRI mice (Mus musculus) assessed as host survival time at 30 mg/kg, perorally administered once daily for 3 days (reference value: 6 to 7 days). The class given is functional. The conditions noted are these: route oral.
A short description of data set [11]: Solubility at pH 6.8. The data set is classed as physicochemical. The note with it: buffer.
The nature of data set [12]: Lipophilicity, log P of the compound. The data set is classed as physicochemical. The conditions noted are these: octanol/water.
In data set [13] the target is Voltage-gated inwardly rectifying potassium channel KCNH2 (Homo sapiens, UniProt Q12809). Kind of data set: Binding affinity to human ERG.
Chain of Voltage-gated inwardly rectifying potassium channel KCNH2 (Q12809 whole entry): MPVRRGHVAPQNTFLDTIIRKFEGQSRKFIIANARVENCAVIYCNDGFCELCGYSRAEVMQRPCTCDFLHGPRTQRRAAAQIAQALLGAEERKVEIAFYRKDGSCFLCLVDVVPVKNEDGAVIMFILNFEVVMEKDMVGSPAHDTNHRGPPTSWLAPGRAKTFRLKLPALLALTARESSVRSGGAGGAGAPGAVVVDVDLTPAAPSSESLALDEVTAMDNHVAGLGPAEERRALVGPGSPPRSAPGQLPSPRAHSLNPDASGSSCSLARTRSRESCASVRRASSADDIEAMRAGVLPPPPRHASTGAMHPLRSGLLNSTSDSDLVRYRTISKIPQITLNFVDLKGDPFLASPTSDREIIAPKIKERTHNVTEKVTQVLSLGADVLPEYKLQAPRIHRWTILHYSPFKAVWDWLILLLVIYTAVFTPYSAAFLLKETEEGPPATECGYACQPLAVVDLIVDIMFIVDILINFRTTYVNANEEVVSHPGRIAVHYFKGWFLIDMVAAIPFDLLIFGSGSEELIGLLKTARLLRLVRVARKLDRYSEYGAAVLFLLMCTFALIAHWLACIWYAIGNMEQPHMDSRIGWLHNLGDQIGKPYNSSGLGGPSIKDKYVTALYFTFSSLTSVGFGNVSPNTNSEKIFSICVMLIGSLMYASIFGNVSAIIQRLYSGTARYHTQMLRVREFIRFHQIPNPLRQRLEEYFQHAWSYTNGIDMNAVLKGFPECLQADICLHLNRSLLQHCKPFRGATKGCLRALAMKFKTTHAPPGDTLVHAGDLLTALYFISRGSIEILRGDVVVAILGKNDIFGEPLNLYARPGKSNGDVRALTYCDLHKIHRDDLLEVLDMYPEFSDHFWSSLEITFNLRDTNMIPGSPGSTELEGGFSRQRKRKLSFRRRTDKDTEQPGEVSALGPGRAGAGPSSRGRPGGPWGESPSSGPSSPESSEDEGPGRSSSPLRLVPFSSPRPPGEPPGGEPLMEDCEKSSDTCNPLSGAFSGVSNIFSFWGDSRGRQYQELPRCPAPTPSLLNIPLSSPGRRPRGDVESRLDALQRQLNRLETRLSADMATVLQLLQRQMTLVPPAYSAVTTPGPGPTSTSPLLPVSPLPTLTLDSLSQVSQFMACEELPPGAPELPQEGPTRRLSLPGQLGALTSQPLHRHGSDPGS
Data set [14] is described as follows: Clearance in mouse at 5 mg/kg, iv. The conditions noted are these: in vivo.
The nature of data set [15]: Half life in mouse at 5 mg/kg, iv. The conditions noted are these: in vivo.
Data set [16] is described as follows: Volume of distribution at steady state in mouse at 5 mg/kg, iv. The note with it: in vivo, read-out: Vdss.
Data set [17] relates to Plasmodium falciparum. As to the kind of experiment: Antimalarial activity against chloroquine-resistant Plasmodium falciparum K1 infected in human erythrocytes after 48 hrs by [3H]hypoxanthine assay. The class given is functional, organism-based.
For data set [18], the system named is Plasmodium berghei. As to the kind of experiment: Antimalarial activity against Plasmodium berghei ANKA infected in NMRI mice (Mus musculus) assessed as reduction in parasitaemia at 30 mg/kg, perorally administered as single dose. The note with it: route oral. The class given is functional. Further details: scale not given: the % may be the effect or the level left. The essentials: (§2)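 P. berghei-infected mice, 5 per group, given compound orally in 10% ethanol, 30% PEG400, 6% vitamin E TPGS, as a single dose or daily for three days. Parasitemia is measured on day three and reported as percent reduction (activity).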

Data set [19] relates to Plasmodium berghei. Kind of data set: Antimalarial activity against Plasmodium berghei ANKA infected in NMRI mice (Mus musculus) assessed as reduction in parasitaemia at 100 mg/kg, perorally administered as single dose. The note with it: route oral. The data set is classed as functional. Further details: scale not given: the % may be the effect or the level left. The essentials:
as §2

For data set [20], the system named is Plasmodium berghei. As to the kind of experiment: Antimalarial activity against Plasmodium berghei ANKA infected in NMRI mice (Mus musculus) assessed as reduction in parasitaemia at 10 mg/kg, perorally administered once daily for 3 days. The class given is functional. Further details: scale not given: the % may be the effect or the level left. The conditions noted are these: route oral. Summed up: as §2

In data set [21] the test system is Plasmodium berghei. As to the kind of experiment: Antimalarial activity against Plasmodium berghei ANKA infected in NMRI mice (Mus musculus) assessed as reduction in parasitaemia at 30 mg/kg, perorally administered once daily for 3 days. The data set is classed as functional. Further details: scale not given: the % may be the effect or the level left. The conditions noted are these: route oral. Summed up:
as §2

Chain of Cytochrome P450 2D6 (P10635 whole entry): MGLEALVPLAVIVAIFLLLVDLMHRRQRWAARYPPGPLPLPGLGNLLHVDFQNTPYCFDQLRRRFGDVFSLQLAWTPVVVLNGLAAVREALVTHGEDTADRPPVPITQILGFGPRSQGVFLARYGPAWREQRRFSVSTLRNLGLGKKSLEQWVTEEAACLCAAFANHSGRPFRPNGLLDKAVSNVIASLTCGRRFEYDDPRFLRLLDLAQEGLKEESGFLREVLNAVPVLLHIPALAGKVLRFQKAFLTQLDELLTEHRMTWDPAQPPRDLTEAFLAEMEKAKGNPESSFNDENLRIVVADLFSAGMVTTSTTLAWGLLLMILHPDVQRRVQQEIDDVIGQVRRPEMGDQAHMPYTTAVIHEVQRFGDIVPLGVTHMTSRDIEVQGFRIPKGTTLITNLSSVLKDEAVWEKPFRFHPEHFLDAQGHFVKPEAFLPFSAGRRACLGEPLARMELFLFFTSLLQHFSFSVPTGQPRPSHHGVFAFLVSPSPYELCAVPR

Take `C[C@@H]1Cc2c([nH]c3cc(Cl)c(F)cc23)[C@]2(N1)C(=O)Nc1ccc(Cl)cc12`: the clearance in data set [1] amounted to 2.58 mL/min/kg. Moreover, the IC50 in the data set on Plasmodium falciparum [2] is 77 nM; on Cytochrome P450 2C9, over 10000 nM; against Cytochrome P450 3A4, “Not Active”; against Cytochrome P450 2D6 it was “Not Active”.
For the molecule `C[C@H]1Cc2c([nH]c3cc(F)c(F)cc23)[C@@]2(N1)C(=O)Nc1ccc(Cl)cc12`, the Cmax in data set [3] worked out at 8.32 µM. For the same molecule, the Tmax in data set [4] was determined as 2 h. The molecule further returned an AUC(0-inf) in data set [5] of 71.4 µM·h. The half-life in [6] was 3.18 h; in data set [15], 2.94 h. The same molecule showed a F in the data set with Mus musculus of 53%. In addition, the clearance in data set [1] and in data set [14] was 8.53 mL/min/kg each time. For the same molecule, the Survival with Plasmodium berghei [7] was 12 days; in the data set with Plasmodium berghei [8], 13 days; in the data set on Plasmodium berghei [9], 17.2 days; in the data set with Plasmodium berghei [10], 29.4 days. For the same molecule, the IC50 is 0.2 nM with Plasmodium falciparum [2]; over 30000 nM in data set [13]; 7350 nM against Cytochrome P450 2C9; “Not Active” against Cytochrome P450 3A4; “Not Active” on Cytochrome P450 2D6. The molecule further had a solubility in data set [11] of 170 µg/mL (≈ 455 µM). Further, the logP in [12] was found to be 4. In addition, in data set [16], the Vd came out at 1.6 L/kg.
For the molecule `C[C@@H]1Cc2c([nH]c3ccc(F)cc23)[C@]2(N1)C(=O)Nc1ccc(Cl)cc12`, the IC50 in the data set on Plasmodium falciparum [2] is 182 nM; at Cytochrome P450 2C9 it was over 10000 nM; at Cytochrome P450 3A4, “Not Active”; at Cytochrome P450 2D6, “Not Active”.
`C[C@H]1CCc2c([nH]c3ccccc23)[C@@]2(N1)C(=O)Nc1ccc(Br)cc12` had a solubility in data set [11] of 79 µg/mL (≈ 199 µM). Moreover, in [12], the logP is reported as 3.9.
With `C[C@@H]1CCc2c([nH]c3ccccc23)[C@]2(N1)C(=O)Nc1ccc(Br)cc12`, the IC50 in the data set on Plasmodium falciparum [2] is over 5000 nM.
On to `CC1CCc2c([nH]c3ccccc23)C2(N1)C(=O)Nc1ccc(Cl)cc12` (stereo not given), for which the IC50 in the data set with Plasmodium falciparum [2] came out at 84 nM.
On to `O=C1Nc2ccc(Cl)cc2C12NCCCCc1c2[nH]c2ccccc12` (stereo not given), for which the IC50 in the data set on Plasmodium falciparum [2] and in the data set with Plasmodium falciparum [17] was over 5000 nM each time.
Consider `O=C1Nc2ccc(Cl)cc2C12NCCc1c2[nH]c2ccccc12` (stereo not given), for which the IC50 in the data set on Plasmodium falciparum [2] worked out at 126 nM; in the data set on Plasmodium falciparum [17] it was 104 nM.
For `CC1(C)Cc2c([nH]c3ccccc23)C2(N1)C(=O)Nc1ccc(Cl)cc12` (stereo not given), the IC50 with Plasmodium falciparum [2] was determined as 857 nM; with Plasmodium falciparum [17], 819 nM.
Take `C[C@H]1Cc2c([nH]c3ccc(F)cc23)[C@@]2(N1)C(=O)Nc1ccc(Cl)cc12`: the clearance in [1] stood at 24 mL/min/kg. The IC50 with Plasmodium falciparum [2] was 3 nM; against Cytochrome P450 2C9, 1720 nM; against Cytochrome P450 3A4, “Not Active”; against Cytochrome P450 2D6, “Not Active”. In data set [11], this molecule registered a solubility of 140 µg/mL (≈ 393 µM). For the same molecule, the logP in data set [12] is 3.6.
Consider `C[C@@H]1Cc2c([nH]c3cc(Cl)ccc23)[C@]2(N1)C(=O)Nc1ccc(Cl)cc12`, for which the IC50 with Plasmodium falciparum [2] was 116 nM; against Cytochrome P450 2C9 it was over 10000 nM; on Cytochrome P450 3A4, “Not Active”; at Cytochrome P450 2D6 it was “Not Active”.
Regarding `O=C1Nc2ccc(Cl)cc2C12NCCCc1c2[nH]c2ccccc12` (stereo not given), the IC50 in the data set with Plasmodium falciparum [2] is 86 nM; with Plasmodium falciparum [17], 83 nM.
In the case of `C[C@H]1Cc2c([nH]c3cc(Cl)ccc23)[C@@]2(N1)C(=O)Nc1ccc(Cl)cc12`, the clearance in [1] came out at 60.1 mL/min/kg. Further, the IC50 with Plasmodium falciparum [2] was 4 nM; in data set [13], over 30000 nM; against Cytochrome P450 2C9 it was 4110 nM; against Cytochrome P450 3A4 it was “Not Active”; against Cytochrome P450 2D6, “Not Active”. Besides, in [11], the solubility was 8 µg/mL (≈ 21.5 µM). In data set [12], this molecule came in with a logP of 4.8.
On to `C[C@@H]1Cc2c([nH]c3cc(F)c(F)cc23)[C@]2(N1)C(=O)Nc1ccc(Cl)cc12`, for which the clearance in data set [1] turned out to be 4.14 mL/min/kg. Further, the IC50 with Plasmodium falciparum [2] was 83 nM; on Cytochrome P450 2C9, over 10000 nM; on Cytochrome P450 3A4, “Not Active”; against Cytochrome P450 2D6, “Not Active”.
Turning to `C[C@H]1[C@H](OC(=O)CCC(=O)O)O[C@@H]2O[C@@]3(C)CC[C@H]4[C@H](C)CC[C@@H]1[C@@]24OO3` [ARTESUNATE], the Activity with Plasmodium berghei [18] was 95.6%; in the data set on Plasmodium berghei [19] it was 98%; in the data set with Plasmodium berghei [20] it was 96%; in the data set with Plasmodium berghei [21], 99%. The Survival in the data set on Plasmodium berghei [7] is 5.8 days; in the data set on Plasmodium berghei [8], 7 days; in the data set on Plasmodium berghei [9], 8.1 days; in the data set on Plasmodium berghei [10] it was 12.2 days.
In the case of `CCN(CC)CCCC(C)Nc1ccnc2cc(Cl)ccc12` (stereo not given) [CHLOROQUINE], the Activity in the data set with Plasmodium berghei [18] stood at 99.5%; in the data set with Plasmodium berghei [19], 99.6%; in the data set with Plasmodium berghei [20], 99.8%; in the data set on Plasmodium berghei [21], 99.8%. Further, the Survival was found to be 9 days with Plasmodium berghei [7], 12.5 days in the data set on Plasmodium berghei [8], 13.6 days in the data set on Plasmodium berghei [9] and 14.3 days in the data set with Plasmodium berghei [10].
Take `C[C@H]1Cc2c([nH]c3cc(Cl)c(F)cc23)[C@@]2(N1)C(=O)Nc1ccc(Cl)cc12` [CIPARGAMIN]: the IC50 is 5420 nM against Cytochrome P450 2C9, “Not Active” against Cytochrome P450 3A4 and “Not Active” on Cytochrome P450 2D6.
Consider `CC1CCc2c([nH]c3ccccc23)C2(N1)C(=O)Nc1ccc(Br)cc12` (stereo not given) [SPIROAZEPINEINDOLE], for which, in the data set with Plasmodium falciparum [2], the IC50 turned out to be 90 nM.

The clearance is the rate of elimination divided by the concentration. One may read the IC50 as the midpoint of a concentration-inhibition curve. One may read the Cmax as the peak of the concentration-time curve. By Tmax is commonly meant the time at which the peak concentration occurs. What is called AUC(0-inf) is the area under the concentration-time curve extrapolated to infinity. In general, half-life refers to the time in which the quantity being followed falls by half. One may read the solubility as the dissolved amount per volume that the medium holds. One may read the logP as a log measure of how a compound divides between an organic and an aqueous phase.
